# Compound activity deposited in PubChem BioAssay by several laboratories.
# XBP1 UPR activ: adaptive UPR (XBP1) activation; CHO-XBP1 luciferase reporter, IRE1-XBP1 UPR activation, luminescence; percent of tunicamycin response, DMSO as zero; activation, % at 20 µM; hit rate 0.33% among 330,000;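 active = versus positive control, 20 µM dose yields 30% or more activation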
#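 Material – CHO cell line with stable XBP1 luciferase reporter · Buffer or medium – F12 plus 10% FBS · Compound – single point, 20 µM final compound, 1% DMSO · Schedule – 16-18 h cell attachment at 37 °C, then 6 h compound exposure · Signal – Steady-Glo luminescence read · Benchmarks – high control tunicamycin 10 µg/mL final, low control DMSO vehicle only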
# CHOP inh: inhibitors of CHOP induction in ER stress response; CHO-K1 CHOP-promoter luciferase, tunicamycin-induced, 15-18 h; inhibition, % at 10 µM; hit rate 3.8% among 220,000; AID 2732;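 active = compounds that reduced the stress-induced luciferase reporter signal by more than about 70% of percent inhibition, limit read from the data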
# A1 inh: inhibitors of the anti-apoptotic protein A1, read as caspase activation; MEF A1-2A-BIM cells, Caspase-Glo 3/7 luminescence, 3 h; percent of clofoctol response, vehicle zero; caspase activation, % (concentration not given with the values); hit rate 0.066% among 330,000;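 active = over half of replicate activation scores above 10%, or exactly half above 10 with the replicate mean above 10; inconclusive = replicate mean below 10 yet half the replicates above 10; inactive = over half of replicates below 10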
# UPR CHOP act: apoptotic UPR (CHOP) activation; CHO-CHOP luciferase reporter, luminescence; percent of tunicamycin response over DMSO baseline; activation, % at 10 µM; hit rate 0.34% among 330,000; AID 449763;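 active = at 10 µM dose, activation of 40% or more, normalized to positive control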
#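 Dosing – one dose, 10 µM in 0.5% DMSO · System – CHO-CHOP cells, stable luciferase reporter of PERK-eIF2a-CHOP signalling · Input – 500 cells/well · Control set – tunicamycin 10 µg/mL final as positive, DMSO-only wells as negative · Timing – 6 h compound treatment, 37 °C · Measure – % activation vs tunicamycin · Technique – luminescence read with Steady-Glo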
# CHOP inh conf: confirmation of CHOP induction inhibitors; shares compounds with CHOP inh; CHO-CHOP promoter luciferase reporter, tunicamycin-induced, luminescence; inhibition, % at 10 µM; hit rate 45% among 2,100; AID 504437;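 active = mean of three repeat readings of reporter signal inhibition above a set limit, cut at about 70% in these data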
# A number is an active result; . = inactive; ? = inconclusive; / = not tested or not shown. Many of the other results were omitted from the sample, so hits are more common in it than they were.
SMILES,XBP1 UPR activ,CHOP inh,A1 inh,UPR CHOP act,CHOP inh conf
COC(=O)c1ccc(-c2sc3nc(N4CCOCC4)c4c(c3c2N)CC(C)(C)OC4)o1,.,102,.,.,.
Cc1cccc(CNc2ccc(C(CC(N)=O)NC(=O)Cc3cccc4ccccc34)cc2[N+](=O)[O-])c1 (configuration not stated),.,105,.,.,.
Cc1ccc(S(=O)(=O)Nc2ccc3[nH]ccc3c2)cc1,.,/,.,.,/
N#CC1=C(N)C2=CCCC[C@H]2[C@H](c2ccc(Br)cc2)C1(C#N)C#N,/,99,.,/,.
OC(CNCCc1ccc(C(F)(F)F)cc1)COc1ccc2ccccc2c1 (configuration not stated),.,108,.,.,123
COc1ccc(CN(C)C2c3ccccc3-c3ccccc32)cc1,.,106,.,.,.
Cc1ccc(CN(C(=O)C(F)(F)F)C(C(=O)NC2CCCCC2)c2ccco2)cc1 (configuration not stated),.,.,.,.,/
C=CCC1c2cccc(C(=O)O)c2C(=O)N1c1cccc(OC)c1 (configuration not stated),.,.,.,.,/
C=CCSc1nc(N)c(C(=O)Nc2ccccc2OC)cc1C(=O)Nc1ccccc1,.,.,.,.,/
COc1ccc(S(=O)(=O)Nc2cc(C)c(O)c(S(=O)(=O)c3ccccc3)c2)cc1,.,.,.,.,/
CC(C)N(Cc1nc(-c2ccccc2)no1)C(=O)c1ccc(Cl)cc1,.,.,.,.,/
CC(NC(=O)/C(C#N)=C/c1cn[nH]c1-c1ccccc1)c1ccccc1 (configuration not stated),.,.,?,.,/
Cc1ccc(OCC(=O)Nc2cccc(-c3nnc(-c4ccccc4)o3)c2)c(C)c1,.,.,.,.,/
Cc1ccc(C)c(NC(=S)NCc2ccccc2)c1,.,/,.,.,/
COc1ccc(-c2nc(-c3ccccn3)ncc2S(C)(=O)=O)cc1,.,.,.,.,/
CCCc1ccc(Oc2c(-c3ccc(O)c(C)c3O)n[nH]c2C)cc1,.,106,.,.,.
CCCn1c(=O)c2sccc2n2c(CCCC(=O)NCc3ccco3)nnc12,.,/,.,.,/
CCCCNc1ccc(C(CC(N)=O)NC(=O)Cc2cccc3ccccc23)cc1[N+](=O)[O-] (configuration not stated),.,104,.,.,.
COc1cc2c(cc1OC)C(C(=O)NCCN1CCOCC1)C1c3ccccc3CCN1C2=O (configuration not stated),.,.,.,.,/
Cc1cc(C)c(S(=O)(=O)NCCn2c(C)cc3ccccc32)c(C)c1,.,102,.,.,75
CN(C)CCNC=C(C(=O)Nc1ccc(Cl)cc1Cl)C(=O)Nc1ccc(Cl)cc1Cl,.,99,.,.,.
Cc1ccc(Cn2c(Sc3ncccn3)nc3c2c(=O)[nH]c(=O)n3C)cc1,.,.,.,.,/
CCC(C)c1ccc(NC(=S)NCc2ccccc2OC)cc1 (configuration not stated),/,97,/,/,.
Nc1cccc(C(=O)Nc2ccco2)c1,.,.,.,.,/
CC1CCC(n2c(=S)[nH]c3ccccc3c2=O)CC1 (configuration not stated),.,103,.,.,104
SMILES,XBP1 UPR activ,CHOP inh,A1 inh,UPR CHOP act,CHOP inh conf
Cc1cc2ccccc2n1CCNC(=O)C(C)Oc1ccccc1 (configuration not stated),.,.,.,.,/
COc1ccc(CNC(=O)Cn2nc(C(F)(F)F)c3c2CCC3)cc1,.,.,.,.,/
Cc1cc(C)n(-c2nc3ccccc3nc2N2CCCCCC2)n1,.,96,.,.,.
CC(C)C(=O)N[C@H]1CCC2C3CC=C4C[C@@H](O)CC[C@]4(C)C3CC[C@@]21C (some centres not stated),.,/,.,.,/
O=C(/C=C/c1ccccc1)NC(NC(=S)Nc1ccc(Cl)cc1)C(Cl)(Cl)Cl (configuration not stated),.,109,.,.,.
COc1ccc(NC(=O)c2cc3cccc(OC)c3oc2=Nc2ccc(C(=O)O)cc2)cc1OC,/,103,/,/,110
Cc1ccc2[nH]c(O)c(N=NC(=O)CCc3ccccc3)c2c1Br,.,107,.,.,83
COc1ccc(S(=O)(=O)N2CCC(C(=O)Oc3c(OC)cccc3OC)CC2)cc1OC,.,/,.,.,/
CC(C)c1ccccc1NC(=O)Cn1c(/C=C/c2ccccc2)nc2ccccc21,32,99,.,.,101
C/C(=N\NC(=S)NC1CCCCC1)c1cccs1,.,.,.,.,/
CCC(C(=O)Nc1ccsc1C(=O)OC)c1ccccc1 (configuration not stated),.,.,.,.,/
CN(C)S(=O)(=O)c1ccc(C(=O)NC(=O)CSc2nncs2)cc1,.,/,.,.,/
CC(C)Oc1cc(O)c2c(=O)c(-c3ccc(O)cc3)coc2c1,.,/,.,.,.
COc1ccc(Nc2cc(=O)n(C3CCCCC3)c(=O)[nH]2)c(OC)c1,.,.,.,.,/
CCOC(=O)c1c(CSc2ccccc2)n(C)c2cc(Br)c(OCC(O)CNC(CO)(CO)CO)cc12 (configuration not stated),/,.,.,/,/
O=C(O)c1cccc(COc2ccccc2Cl)c1,.,104,.,.,132
CCC1=C(OC(=O)N(CC)CC)N2C(=O)OC(=NCCc3c[nH]c4ccccc34)[C@]2(C)[C@H]2C1=CC[C@H]1C(=O)NC(=O)[C@H]12,.,.,.,.,/
COC(=O)c1cc([N+](=O)[O-])c(-n2cncn2)c([N+](=O)[O-])c1,/,110,/,/,.
O=[N+]([O-])c1cc(-n2cnnn2)ccc1N1CCC(Cc2ccccc2)CC1,.,104,.,.,.
CC(=O)Nc1ccccc1/C=C/c1ccc2c(C)cc(C)c(O)c2n1,.,97,.,.,.
CCSC1=NC2(CCCCC2)Nc2sc3c(c21)CCCC3,.,105,.,.,.
COc1cc(C)nc(N2CCCC(C(=O)Nc3cccc(Cl)c3C)C2)n1 (configuration not stated),.,105,.,.,95
CCc1ccccc1NC(=O)CN1CCN(C(=O)C(C)NC(=O)c2ccc(Cl)cc2)CC1 (configuration not stated),.,/,/,.,/
Cc1ccc(C(C)C)c(OCc2ccc(C(=O)N/N=C/c3ccc(C(=O)O)cc3)cc2)c1,.,97,.,.,.
NC(=O)CC(NC(=O)Cc1ccc(Br)cc1)c1ccc(N2CCN(c3ccccc3)CC2)c([N+](=O)[O-])c1 (configuration not stated),.,103,.,.,.
SMILES,XBP1 UPR activ,CHOP inh,A1 inh,UPR CHOP act,CHOP inh conf
Cc1ccc(Cn2c(C(=O)O)cc3sccc32)cc1,.,.,.,.,/
COC(=O)c1cc2cc(NS(=O)(=O)c3ccc(C)cc3)ccc2s1,.,103,.,.,.
c1ccc2c(c1)ncn2CCCOc1ccc2c(c1)CCC2,.,.,.,.,/
COc1cc(OC)c(/C=C2\C(=O)Nc3ccccc32)c(OC)c1,.,/,.,.,/
COc1ccc(NC(=S)NC(NC(=O)/C=C/c2ccccc2)C(Cl)(Cl)Cl)cc1 (configuration not stated),.,107,?,.,122
CCOc1ccc2nc(NCCNC(=O)Nc3cccc(C)c3)c(C#N)cc2c1,.,103,7.5,.,.
CCOc1ccc(CC(=O)N/N=C(\C)c2cccnc2)cc1OCC,.,/,.,.,/
Cc1ccc2nc(SC(C(=O)Nc3ccc(F)cc3)c3ccccc3)[nH]c2c1 (configuration not stated),.,106,.,.,.
O=[N+]([O-])c1ccc(/C=C/C2=NN(c3ccccc3)C(c3ccco3)C2)o1 (configuration not stated),/,.,/,/,/
